CHOP UPR activ – activators of apoptotic arm of unfolded protein response (CHOP). CHO-CHOP luciferase reporter, UPR activation, luminescence; percent of tunicamycin response over DMSO baseline. activation, % at 10 µM. hit rate 0.34% among 330,000. AID 449763;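 active = at 10 µM dose, activation of 40% or more, normalized to positive control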;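 note: 100% = tunicamycin at 10 µg/mL and 0% = DMSO alone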
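Test system: CHO CHOP reporter cells. Input: 500 CHO-CHOP cells per well. Medium: F12 with 10% FBS. Technique: luciferase luminescence. Measure: percent activation relative to tunicamycin control. Dosing: 10 µM compound, 0.5% DMSO. Timing: 16-18 h cell attachment, then 6 h compound exposure, 37 °C.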
XBP1 UPR activ – activators of adaptive arm of unfolded protein response (XBP1); CHO-XBP1 luciferase reporter, IRE1-XBP1 UPR activation, luminescence; percent of tunicamycin response, DMSO as zero; activation, % at 20 µM; hit rate 0.33% among 330,000; AID 463104;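 active = versus positive control, 20 µM dose yields 30% or more activation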;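 note: 100% = tunicamycin at 10 µg/mL and 0% = DMSO only wells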
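Assay system: IRE1-XBP1 luciferase reporter CHO line. Input: 1000 cells/well. Buffer or medium: F12 with 10% serum. Doses: 20 µM, 1% DMSO. Times: overnight seeding at 37 °C, 6 h compound treatment at 37 °C. Technique: Steady-Glo luciferase glow luminescence, 10 min after reagent addition.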
FXN GAA850 act – increases GAA850 frataxin promoter reporter activity | hit rate 0.56% among 360,000 | HEK293 lucGAA850 FXN promoter luciferase reporter, 24 h; percent of 10 µM SAHA response | activation, % at 6 µM;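 active = activation above the average of all compounds screened plus 3 SD, cutoff fixed separately per campaign, cut at about 7.5% in these data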;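 note: 0% = DMSO wells and 100% = 10 µM SAHA wells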
CHOP inh – CHOP inhibition in unfolded protein response. CHO-K1 CHOP-promoter luciferase, tunicamycin-induced, 15-18 h. inhibition, % at 10 µM. hit rate 3.8% among 220,000. AID 2732;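 active = compounds that reduced the stress-induced luciferase reporter signal by more than about 70% of percent inhibition, limit read from the data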;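 note: 0% = tunicamycin plus vehicle and 100% = wells without tunicamycin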
CHOP confirm – confirmation of CHOP induction inhibitors | shares compounds with CHOP inh | CHO-CHOP promoter luciferase reporter, tunicamycin-induced, luminescence | inhibition, % at 10 µM | hit rate 45% among 2,100;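 active = mean of three repeat readings of reporter signal inhibition above a set limit, cut at about 70% in these data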;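 note: 0% = tunicamycin plus vehicle and 100% = wells lacking tunicamycin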
* marks the source's active call; other numbers are inactive results. This excerpt belongs to a sample that is enriched for hits.

How did O/N=C(\c1ccc(Cl)cc1Cl)c1ncc(C(F)(F)F)cc1Cl do in these assays?
CHOP UPR activ: -3; XBP1 UPR activ: -1; FXN GAA850 act: 3; CHOP inh: 107*; CHOP confirm: 111*

What do the screens show for `CCCN(CCC)C(=O)CSc1nc2ccccc2c(=O)n1C1CCCC1`?
CHOP UPR activ: -2; XBP1 UPR activ: -4; FXN GAA850 act: 0; CHOP inh: 97*; CHOP confirm: 4

What do the screens show for `C=CCc1cccc(CNc2nc3ccccc3n2C(C)C)c1O`?
CHOP UPR activ: -1; XBP1 UPR activ: -2; FXN GAA850 act: -1; CHOP inh: 108*; CHOP confirm: 43

How did CN(C)c1ccc(Sc2nnc(NC(=O)Nc3ccc(Cl)cc3Cl)s2)cc1 do in these assays?
CHOP UPR activ: 3; XBP1 UPR activ: 14; FXN GAA850 act: -2; CHOP inh: 100*; CHOP confirm: 36

What do the screens show for `CCCn1c(CC)nc([N+](=O)[O-])c1Sc1ncn[nH]1`?
FXN GAA850 act: 0

Results for Cc1ccc(NC(=O)NC(=O)CN2C(=O)NC3(CCCCCCC3)C2=O)c(C)c1 ?
CHOP UPR activ: -1; XBP1 UPR activ: 3; FXN GAA850 act: 0; CHOP inh: 105*; CHOP confirm: 91*

What do the screens show for `O=C(Nc1ccc(Cl)cc1)Nc1nc(-c2ccccc2O)cs1`?
CHOP UPR activ: 3; XBP1 UPR activ: 13; FXN GAA850 act: -1; CHOP inh: 104*; CHOP confirm: 51

How did O=C(CSc1ccc(Cl)cc1)Nc1cccc(-c2nc3ccccc3[nH]2)c1 do in these assays?
CHOP UPR activ: 1; XBP1 UPR activ: 2; FXN GAA850 act: 3; CHOP inh: 99*; CHOP confirm: -55

Results for CC(=O)Nc1cc(-c2ccc(S(C)(=O)=O)cc2)cn2c(-c3ccc(F)c(Cl)c3)cnc12 ?
FXN GAA850 act: -3

How did COc1cc(/C=C2\COC/C(=C\c3cc(OC)c(OC)c(OC)c3)C2=O)cc(OC)c1OC do in these assays?
FXN GAA850 act: -13; CHOP inh: 106*; CHOP confirm: 111*

Results for CC(=O)NC(c1ccccc1)c1nc(-c2ccc3ccccc3c2)cs1 (configuration not stated) ?
FXN GAA850 act: 1

Results for O=C(OCC(F)(F)F)c1cccc(COc2ccc3ccccc3c2)c1 ?
CHOP UPR activ: -10; XBP1 UPR activ: -12; FXN GAA850 act: 4; CHOP inh: 97*; CHOP confirm: 116*

What do the screens show for `O=C(/C=C/c1ccncc1)c1ccc(NC(=O)c2ccccc2F)cc1`?
FXN GAA850 act: 12*; CHOP inh: 106*; CHOP confirm: -125

How did CC(Oc1ccccc1)C(=O)N=Nc1c(O)[nH]c2ccc(Br)cc12 (configuration not stated) do in these assays?
CHOP UPR activ: 0; XBP1 UPR activ: -3; FXN GAA850 act: 0; CHOP inh: 101*; CHOP confirm: -4

Results for CCC(Cc1ccccc1)n1c(=S)[nH]c2ccccc2c1=O (configuration not stated) ?
CHOP UPR activ: -1; XBP1 UPR activ: 2; FXN GAA850 act: 2; CHOP inh: 97*; CHOP confirm: 82*

What do the screens show for `COc1cc(-c2nnc(COC(=O)c3ccc([N+](=O)[O-])o3)o2)cc(OC)c1OC`?
FXN GAA850 act: -1

What do the screens show for `CCOc1ccc(-c2cc(CCCC(=O)NCc3ccc(C)cc3)no2)cc1`?
CHOP UPR activ: -3; XBP1 UPR activ: -3; FXN GAA850 act: -10; CHOP inh: 96*; CHOP confirm: 78*

How did COc1ccccc1CNC(=O)Nc1nnc([C@H]2C[C@H](O)[C@@H](CO)O2)s1 do in these assays?
FXN GAA850 act: -1

How did O=c1nc(Nc2ccc(OCc3ccccc3)cc2)sc2ncccc12 do in these assays?
CHOP UPR activ: -1; XBP1 UPR activ: 0; FXN GAA850 act: -4; CHOP inh: 102*; CHOP confirm: -24

Results for CCCS(=O)(=O)NC(=O)C1(C)CCCN(C(=O)C2(c3ccc(Cl)cc3)CCCC2)C1 (configuration not stated) ?
FXN GAA850 act: -2

How did CCn1c(O)c(/C=C2\C=NN=C2c2ccccc2)sc1=S do in these assays?
CHOP UPR activ: 1; XBP1 UPR activ: -1; FXN GAA850 act: 0; CHOP inh: 98*; CHOP confirm: 14

Results for COc1cccc(-c2cnc(C(O)c3ccc(C(C)(C)C)cc3)[nH]2)c1 (configuration not stated) ?
FXN GAA850 act: -4

Results for Cc1ccc2nc(-c3ccc(NC(=O)CSc4ccccc4)cc3)[nH]c2c1 ?
CHOP UPR activ: 2; XBP1 UPR activ: 3; FXN GAA850 act: -4; CHOP inh: 103*; CHOP confirm: -26

What do the screens show for `CC1=CC(C)(C)Nc2ccc(OC(=O)c3ccco3)cc21`?
CHOP UPR activ: -8; XBP1 UPR activ: -11; FXN GAA850 act: 5; CHOP confirm: -233

What do the screens show for `NC(=NC(=O)c1ccc(OCC(F)(F)F)nc1)c1ccccc1`?
CHOP UPR activ: 0; XBP1 UPR activ: -1; FXN GAA850 act: 2; CHOP inh: 25

How did CCOC(=O)C(=O)Nc1ccc(F)cc1 do in these assays?
CHOP UPR activ: 1; XBP1 UPR activ: -5; FXN GAA850 act: 1; CHOP inh: -2

What do the screens show for `O=C(NC1CCCCCC1)c1c2c(nc3ccccc13)CCN(Cc1ccccc1)C2`?
CHOP UPR activ: -1; XBP1 UPR activ: 0; FXN GAA850 act: 0; CHOP inh: 27

How did CCn1cc(Cl)c(C(=O)N2N=C(c3ccc4ccccc4c3)CC2c2ccccc2O)n1 (configuration not stated) do in these assays?
CHOP UPR activ: 4; XBP1 UPR activ: 9; FXN GAA850 act: 2; CHOP inh: 97*; CHOP confirm: 61

How did COc1ccc(C(=O)N2CCN(c3ccccc3OC)CC2)cc1 do in these assays?
CHOP UPR activ: 3; XBP1 UPR activ: -2; FXN GAA850 act: 2; CHOP inh: 1

What do the screens show for `O=C(/C=C/c1cccc(Cl)c1)c1nc2ccccc2[nH]1`?
CHOP UPR activ: 12; XBP1 UPR activ: 26; FXN GAA850 act: 3; CHOP inh: 102*; CHOP confirm: -123

How did CC1CCC(C(C)C)C(OC(=O)COC(=O)c2cc(O)ccc2N)C1 (configuration not stated) do in these assays?
CHOP UPR activ: 23; XBP1 UPR activ: 26; FXN GAA850 act: 4; CHOP inh: 105*; CHOP confirm: 109*

What do the screens show for `COc1ccc([C@H]2C[C@H](n3cc(COC(=O)c4ccccc4)nn3)[C@@H](O)CN2C(=O)c2cccs2)cc1`?
FXN GAA850 act: 2

Results for Cc1nn(-c2ccccn2)c2nc(-c3cccs3)cc(C(=O)NCc3ccco3)c12 ?
CHOP UPR activ: 2; XBP1 UPR activ: -1; FXN GAA850 act: 1; CHOP inh: -30

Screening results deposited in PubChem BioAssay by several laboratories.
